{"source": "ChEMBL document CHEMBL1148927", "about": "“A novel antimicrobial indolizinium alkaloid from Aniba panurensis” (J Nat Prod, 2004)", "key": {"Enterococcus faecium [1]": {"tested_on": "Enterococcus faecium", "assay": "[…] activity against Enterococcus faecium 1438 at 100 ug/mL after 18 hrs by broth microdilution assay", "type": "functional, organism-based", "method_in_brief": "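E. faecium 1438 clinical isolate grown at 37 °C with 100 rpm shaking in Todd Hewitt broth with 0.5% yeast extract and 2% NaCl to exponential phase. Culture adjusted to A600 0.3, then diluted 1:1000. Added to dried sample in wells, incubated 18 h, and growth read at A650 against medium-only cultures. Chloramphenicol 100 µg/mL was the inhibition control.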"}, "Staphylococcus aureus [2]": {"tested_on": "Staphylococcus aureus", "assay": "[…] activity against Staphylococcus aureus 385 at 100 ug/mL after 24 hrs by broth microdilution assay"}, "Pichia kudriavzevii": {"tested_on": "Pichia kudriavzevii", "assay": "Antifungal activity against Candida krusei ATCC 6258 by broth microdilution assay", "type": "functional", "method_in_brief": "(§1)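 Broth microdilution in RPMI 1640 buffered with MOPS, following NCCLS guidelines; values reported as MIC90.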"}, "Cryptococcus neoformans [3]": {"tested_on": "Cryptococcus neoformans", "assay": "Antifungal activity against Cryptococcus neoformans 96-1034 by broth microdilution assay", "type": "functional", "method_in_brief": "as §1"}, "Candida parapsilosis": {"tested_on": "Candida parapsilosis", "assay": "Antifungal activity against Candida parapsilosis ATCC 22019 by broth microdilution assay", "type": "functional", "conditions": "Lodderomyces parapsilosis", "method_in_brief": "as §1"}, "[4]": {"assay": "Lipophilicity, log K in octanol water", "type": "physicochemical"}, "Staphylococcus aureus [5]": {"tested_on": "Staphylococcus aureus", "assay": "[…] activity against Staphylococcus aureus 385 after 24 hrs by broth microdilution assay"}, "Clavispora lusitaniae": {"tested_on": "Clavispora lusitaniae", "assay": "Antifungal activity against Candida lusitaniae by broth microdilution assay", "type": "functional", "method_in_brief": "as §1"}, "Nakaseomyces glabratus": {"tested_on": "Nakaseomyces glabratus", "assay": "Antifungal activity against Candida glabrata by broth microdilution assay", "type": "functional", "method_in_brief": "as §1"}, "Candida albicans": {"tested_on": "Candida albicans", "assay": "Antifungal activity against Candida albicans 99-788 after 24 hrs by broth microdilution assay", "type": "functional", "method_in_brief": "(§2)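 Clinical isolates grown in YM broth at 37 °C with shaking at 100 rpm to exponential phase, adjusted to A600 = 0.3, then diluted 1:150 (C. albicans) or 1:128 (C. neoformans). Samples dried in wells, culture added, and tested top dose 250 µg/mL plus five 2-fold dilutions. Incubation 24 h (C. albicans) or 72 h (C. neoformans). A650 read; MIC50 = concentration lowering A650 ≥50% vs medium-only cultures.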"}, "Cryptococcus neoformans [6]": {"tested_on": "Cryptococcus neoformans", "assay": "Antifungal activity against Cryptococcus neoformans 96-1034 after 72 hrs by broth microdilution assay", "type": "functional", "method_in_brief": "as §2"}, "[7]": {"assay": "Toxicity in sheep red blood cells assessed as hemolysis after 2 hrs", "type": "cell-based, Ovis aries", "conditions": "erythrocyte", "method_in_brief": "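Sheep red blood cells at 4% final in 0.2 mL, with samples serially diluted in phosphate-buffered saline; highest dose contained 5% DMSO. Incubated 2 h at 37 °C, then 0.1 mL taken to measure hemolysis.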"}, "Enterococcus faecium [8]": {"tested_on": "Enterococcus faecium", "assay": "[…] activity against Enterococcus faecium 1438 by broth microdilution assay", "type": "functional"}}, "note": "Activity calls are given as the source filed them. No cut-off for these calls is given here."}
{"smiles": "O=C(N[C@H](CO)[C@H](O)c1ccc([N+](=O)[O-])cc1)C(Cl)Cl", "values": [{"measurement": "Activity", "setting": "Enterococcus faecium [1]", "result": "Active"}]}
{"smiles": "O=C(O)c1cn(C2CC2)c2cc(N3CCNCC3)c(F)cc2c1=O", "values": [{"measurement": "Activity", "setting": "Staphylococcus aureus [2]", "result": "Active"}]}
{"smiles": "CCCCCCCC/C=C\\c1c(C)c(/C=C\\CCCCCCCC)c2[n+](c1C)CCC2.O=C([O-])C(F)(F)F", "note": "[ANIBAMINE]", "values": [{"measurement": "MIC90", "setting": "Pichia kudriavzevii", "result": 0.5, "unit": "µg/mL"}, {"measurement": "MIC90", "setting": "Cryptococcus neoformans [3]", "result": 0.25, "unit": "µg/mL"}, {"measurement": "MIC90", "setting": "Candida parapsilosis", "result": 0.5, "unit": "µg/mL"}, {"measurement": "log K", "setting": "[4]", "result": 9.1}, {"measurement": "MIC50", "setting": "Staphylococcus aureus [5]", "result": "> 25", "unit": "µg/mL"}, {"measurement": "MIC90", "setting": "Clavispora lusitaniae", "result": 1, "unit": "µg/mL"}, {"measurement": "MIC90", "setting": "Nakaseomyces glabratus", "result": 2, "unit": "µg/mL"}, {"measurement": "MIC50", "setting": "Candida albicans", "result": 0.25, "unit": "µg/mL"}, {"measurement": "MIC90", "setting": "Candida albicans", "result": 0.5, "unit": "µg/mL"}, {"measurement": "MIC50", "setting": "Cryptococcus neoformans [6]", "result": 0.25, "unit": "µg/mL"}, {"measurement": "Activity", "setting": "[7]", "result": "Toxic"}, {"measurement": "MIC50", "setting": "Enterococcus faecium [8]", "result": 0.25, "unit": "µg/mL"}]}
